Results on four molecules are retold here after publication PMC7132253 (Proceedings of the National Academy of Sciences of the …, 2020).

Where a chain is given by its changes, count along the chain named. Names and notes keep the numbering of the source.

One assay addresses T1, WT mIL-2 (Mus musculus, UniProt P04351).
T1 sequence (P04351 21-169): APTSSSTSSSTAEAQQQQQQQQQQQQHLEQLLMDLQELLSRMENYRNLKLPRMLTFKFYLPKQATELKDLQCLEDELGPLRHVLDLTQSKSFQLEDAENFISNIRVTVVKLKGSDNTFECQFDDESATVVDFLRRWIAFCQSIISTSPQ
Kind of assay: NMR titration with line shape analysis. The format is binding. The gist of the method:
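Kd derived by line-shape analysis (TITAN) of fast-exchange shifts of the V129γ2 and L133δ2 methyl peaks. Errors propagated from spectral signal-to-noise.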

In assay [1] the target is wild-type mouse interleukin-2 (mouse, UniProt P04351). Kind of assay: ITC. (ITC needs no label: the signal is the heat of the interaction.)
The test system of assay [2] is IL-2Rα+ mouse CTLL-2 cells. As to the kind of experiment: STAT5 phosphorylation. As to conditions: IL-2Rα+ CTLL-2 cells. The format is cell-based.
For a further assay, the target named is JES6-1. As to the kind of experiment: Isothermal titration calorimetry of mIL-2 into JES6-1. Format: binding. As to conditions: ITC.

One may read the Kd as the concentration at which binding is half-saturated. A lower Kd goes with tighter binding. As for `COC(=O)[C@H](Cc1ccc(C#Cc2ccccc2)cc1)NC(=O)C[C@H]1CCCN(C(=N)N)C1` [Ro 26-4550], binding at WT mIL-2 was characterised by a dissociation constant (Kd) of 39.4 ± 5.5 µM.

B1: JES6-1 anti-mouse IL-2 monoclonal antibody (antibody, V domains shown)
VH: EIQLQQSGPELRRPGSSVKLSCKASGYNITDYLIHWVRHRPEHGLEWIGWIDPEDGETRYAQKFQSKATLTADTSSNAAYMQLSSLTPEDTATYFCARSLDSTYIYPFAYWGQGTLVTVSS
VL: DIVMTQSPFSLAVSEGEMVTINCKSSQSLLSSGNQKNYLAWYQQKPGQSPKLLIYYASTGQSGVPDRFIGSGSGTDFTLTISDVQAEDLADYYCLQHYISPPTFGAGTKLELK
Turning to B1, in assay [1], the Kd worked out at 2 nM and the dH was determined as 12.7 kcal⋅mol^−1. For the same molecule, the “effect of JES6-1 on mIL-2-mediated STAT5 activation” value in assay [2] is recorded as “fivefold reduced”.

B2: WT mIL-2: wild-type mouse interleukin-2 (amino acids 1-149), recombinant, expressed in E. coli (protein, UniProt P04351 21-169, looked up)
Interleukin-2: T1 sequence (P04351 21-169)
With B2, on JES6-1 (20 °C, 20 mM phosphate pH 7.2, 150 mM NaCl), binding was characterised by a dissociation constant (Kd) of 2 nM.

B3: R52A mIL-2: designed point mutant R52A of mouse IL-2 that eliminates all C-capping interactions (protein)
chain: T1 sequence (P04351 21-169) with R52A
As for B3, the “decrease in binding affinity relative to WT mIL-2” value in the assay on JES6-1 is on record as 1,000 fold. Also, the “effect of JES6-1 on mIL-2-mediated STAT5 activation” value in assay [2] is given as “independent of JES6-1”.
